# Assays:
# [1] = tested on: Mycobacterium tuberculosis; experiment: Antimycobacterial activity against Mycobacterium tuberculosis H37RvMA ATCC 27294 cultured in non protein-based Middlebrook 7H9 medium supplemented with glucose-casitone-tyloxapol assessed as inhibition of bacterial growth incubated for 7 days in by alamar blue staining based assay; assay type: functional; conditions: H37RvMA ATCC 27294, 168 h
# In short: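 Medium is 7H9 with 0.03% Casitone, 0.4% glucose and 0.05% Tyloxapol. H37RvMa is grown to OD600 0.6–0.7 and diluted 1:500. Duplicate two-fold dilutions over 10 wells come from 10 mM DMSO stocks. Incubation at 37 °C, 5% CO2. AlamarBlue added on day 7. The MIC90 is the lowest concentration with no visible growth on day 8, or is read by fluorescence.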
# CHO-K1 = experiment: Cytotoxicity against CHOK1 cells assessed as reduction in cell viability incubated for 48 hrs by MTT assay; assay type: cell-based; conditions: Cricetulus griseus, CHO-K1, 48 h
# In short: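 CHO-K1 cells seeded at 10^5 cells/well 24 h before exposure, medium then replaced with fresh medium containing compound; 48 h at 37 °C, 5% CO2, MTT added at 44 h for 4 h, formazan dissolved in DMSO, OD read at 540 nm. Triplicates; DMSO stocks 2 mg/mL, poorly soluble samples as suspensions; emetine reference; IC50 from non-linear dose-response fit.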
# [2] = tested on: Mycobacterium tuberculosis; experiment: Antimycobacterial activity against Mycobacterium tuberculosis H37RvMA ATCC 27294 cultured in protein-based Middlebrook 7H9 medium supplemented with glucose, albumin-dextrose-catalase and Tween 80 assessed as inhibition of bacterial growth incubated for 7 days in by alamar blue staining based assay; assay type: functional; conditions: H37RvMA ATCC 27294, 168 h
# In short: (§1)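 Broth microdilution MIC90 assay against H37RvMa (ATCC 27294). Culture grown to OD600 0.6–0.7, diluted 1:500. Compounds come from 10 mM DMSO stocks and are run as duplicate two-fold dilutions over 10 wells. Plates incubated at 37 °C, 5% CO2, humidified. AlamarBlue added on day 7 and incubated 24 h more, then read on day 8, visually (blue = no growth) or by fluorescence (excitation 540 nm).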
# [3] = Protein binding in human serum; assay type: ADME, cell-free; conditions: read-out: PB
# [4] = tested on: Mycobacterium tuberculosis; experiment: Antimycobacterial activity against Mycobacterium tuberculosis; assay type: functional; in short: as §1
SMILES,MIC90 [1] [µM],IC50 (CHO-K1) [µM],MIC90 [2] [µM],fraction unbound [3],MIC90 [4] [µM]
CC(=O)O[C@H]1C[C@@]2(C)[C@@H](C[C@@H](O)[C@H]3[C@@]4(C)CC[C@@H](O)[C@@H](C)[C@@H]4CC[C@@]32C)/C1=C(\CCC=C(C)C)C(=O)NC(C)c1ccc(C)cc1 (mixture of isomers),2.91,47.9,> 125,–,–
CC(=O)O[C@H]1C[C@@]2(C)[C@@H](C[C@@H](O)[C@H]3[C@@]4(C)CC[C@@H](O)[C@@H](C)[C@@H]4CC[C@@]32C)/C1=C(\CCC=C(C)C)C(=O)N[C@@H](C)C1CCCCC1,4.5,44.7,> 125,–,–
CC(=O)O[C@H]1C[C@@]2(C)[C@@H](C[C@@H](O)[C@H]3[C@@]4(C)CC[C@@H](O)[C@@H](C)[C@@H]4CC[C@@]32C)/C1=C(\CCC=C(C)C)C(=O)NC(C)c1cnccn1 (mixture of isomers),17.5,> 50,62.5,–,–
COc1cccc(NC(=O)/C(CCC=C(C)C)=C2\[C@@H](OC(C)=O)C[C@@]3(C)[C@H]2C[C@@H](O)[C@H]2[C@@]4(C)CC[C@@H](O)[C@@H](C)[C@@H]4CC[C@@]23C)c1,> 125,42.7,> 125,–,–
CC(=O)O[C@H]1C[C@@]2(C)[C@@H](C[C@@H](O)[C@H]3[C@@]4(C)CC[C@@H](O)[C@@H](C)[C@@H]4CC[C@@]32C)/C1=C(\CCC=C(C)C)C(=O)O [FUSIDIC ACID],0.24,–,9.25,0.03 to 0.05,31
CC(=O)O[C@H]1C[C@@]2(C)[C@@H](C[C@@H](O)[C@H]3[C@@]4(C)CC[C@@H](O)[C@@H](C)[C@@H]4CC[C@@]32C)/C1=C(\CCC=C(C)C)C(=O)Nc1ccc(O)cc1,6.9,45.4,> 125,–,–
CC(=O)O[C@H]1C[C@@]2(C)[C@@H](C[C@@H](O)[C@H]3[C@@]4(C)CC[C@@H](O)[C@@H](C)[C@@H]4CC[C@@]32C)/C1=C(\CCC=C(C)C)C(=O)Nc1ccc(F)cc1,125,39.9,125,–,–
CC(=O)O[C@H]1C[C@@]2(C)[C@@H](C[C@@H](O)[C@H]3[C@@]4(C)CC[C@@H](O)[C@@H](C)[C@@H]4CC[C@@]32C)/C1=C(\CCC=C(C)C)C(=O)N[C@H](C)C1CCCCC1,7.45,> 50,> 125,–,–
CC(=O)O[C@H]1C[C@@]2(C)[C@@H](C[C@@H](O)[C@H]3[C@@]4(C)CC[C@@H](O)[C@@H](C)[C@@H]4CC[C@@]32C)/C1=C(\CCC=C(C)C)C(=O)N[C@@H](C)c1ccccc1Cl,9.8,45.1,41.5,–,–
CC[C@H]1CN2CCc3cc(OC)c(OC)cc3[C@@H]2C[C@@H]1C[C@H]1NCCc2cc(OC)c(OC)cc21 [EMETINE],–,0.02,–,–,–
CC(=O)O[C@H]1C[C@@]2(C)[C@@H](C[C@@H](O)[C@H]3[C@@]4(C)CC[C@@H](O)[C@@H](C)[C@@H]4CC[C@@]32C)/C1=C(\CCC=C(C)C)C(=O)NCc1ccc(O)cc1,125,> 50,125,–,–
COc1ccccc1NC(=O)/C(CCC=C(C)C)=C1\[C@@H](OC(C)=O)C[C@@]2(C)[C@H]1C[C@@H](O)[C@H]1[C@@]3(C)CC[C@@H](O)[C@@H](C)[C@@H]3CC[C@@]12C,6.2,46.1,43.2,–,–
CC(=O)O[C@H]1C[C@@]2(C)[C@@H](C[C@@H](O)[C@H]3[C@@]4(C)CC[C@@H](O)[C@@H](C)[C@@H]4CC[C@@]32C)/C1=C(\CCC=C(C)C)C(=O)NC(C)c1ccncc1 (mixture of isomers),13,> 50,125,–,–
CC(=O)O[C@H]1C[C@@]2(C)[C@@H](C[C@@H](O)[C@H]3[C@@]4(C)CC[C@@H](O)[C@@H](C)[C@@H]4CC[C@@]32C)/C1=C(\CCC=C(C)C)C(=O)NCc1ccccc1,> 125,44.1,125,–,–
CC(=O)O[C@H]1C[C@@]2(C)[C@@H](C[C@@H](O)[C@H]3[C@@]4(C)CC[C@@H](O)[C@@H](C)[C@@H]4CC[C@@]32C)/C1=C(\CCC=C(C)C)C(=O)NC1(c2ccccc2)CC1,13.9,36.8,> 125,–,–
COC(=O)[C@H](NC(=O)/C(CCC=C(C)C)=C1\[C@@H](OC(C)=O)C[C@@]2(C)[C@H]1C[C@@H](O)[C@H]1[C@@]3(C)CC[C@@H](O)[C@@H](C)[C@@H]3CC[C@@]12C)c1ccccc1,7.1,42.9,38.8,–,–

# — ChEMBL document CHEMBL4373649, “Novel antimycobacterial C-21 amide derivatives of the antibiotic fusidic acid: synthesis, pharmacological evaluation and rationalization of media-dependent activity using molecular docking studies in the binding site of human serum albumin” (Medchemcomm, 2019)
